Measured values taken from publication PMC7970580 (ACS Omega, 2021).
Where two headings read alike, the source gives them in different places.

How the values were obtained:
Type in all cases: cell-based
NCIH 460 = experiment: MTT antiproliferative assay, large-cell lung NCIH 460 cells; conditions: Homo sapiens, NCI-H460, 72 h, read-out: IC50 values, N CIH 460
Procedure, shortened: (§1)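 ATCC-sourced cancer cells were seeded in RPMI 1640 at 20 000 cells/mL and left 24 h to adhere. Serial dilutions of test compound ([…], in DMSO) were added, then incubated 72 h. MTT (5 mg/mL in PBS) was added for 4 h. Medium was removed, formazan dissolved in DMSO and read at 570 nm. IC50 came from linear regression of the dose–response curve; three runs, mean ± SD.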

SKMEL-28 = experiment: MTT antiproliferative assay, melanoma SKMEL-28 cells; conditions: read-out: IC50 values, SKMEL-28
Procedure, shortened: as §1

U937 = experiment: MTT antiproliferative assay, leukemia U937 cells; conditions: Homo sapiens, U-937, 72 h, read-out: IC50 values, U937
Procedure, shortened: as §1

RKOP 27 = experiment: MTT antiproliferative assay, colon RKOP 27 cells; conditions: RKOp27, 72 h, read-out: IC50 values, RKOP 27
Procedure, shortened: as §1

HeLa = experiment: MTT antiproliferative assay, cervical HeLa cells; conditions: Homo sapiens, 72 h, read-out: IC50 values, HeLa
Procedure, shortened: as §1

## N#Cc1c(-c2ccc(Cl)cc2)cc(-c2cccc3ccccc23)[nH]c1=O [4a, 4-(4-Chlorophenyl)-6-(naphthalen-1-yl)-2-oxo-1,2-dihydropyridine-3-carbonitrile]
NCIH 460
  IC50: 0.066 ± 0.009 µM
SKMEL-28; Homo sapiens, SK-MEL-28, 72 h
  IC50: 0.59 ± 0.015 µM
U937
  IC50: 0.766 ± 0.019 µM
RKOP 27
  IC50: 0.03 ± 0.0015 µM
HeLa
  IC50: 0.25 ± 0.019 µM

## N#Cc1c(-c2cccs2)cc(-c2cccc3ccccc23)[nH]c1=O [4b, 6-(Naphthalen-1-yl)-2-oxo-4-(thiophen-2-yl)-1,2-dihydropyridine-3-carbonitrile]
NCIH 460
  IC50: 0.058 ± 0.0069 µM
SKMEL-28; Homo sapiens, SK-MEL-28, 72 h
  IC50: 0.669 ± 0.0098 µM
U937
  IC50: 0.836 ± 0.069 µM
RKOP 27
  IC50: 0.039 ± 0.0098 µM
HeLa
  IC50: 0.246 ± 0.069 µM

## N#Cc1c(-c2ccc(Cl)cc2)cc(-c2cccc3ccccc23)n(C(=S)Nc2ccccc2)c1=O [5a, 4-(4-Chlorophenyl)-3-cyano-6-(naphthalen-1-yl)-2-oxo-N-phenylpyridine-1(2H)-carbothioamide]
NCIH 460
  IC50: 0.518 ± 0.0566 µM
SKMEL-28; Homo sapiens, SK-MEL-28, 72 h
  IC50: 1.16 ± 0.318 µM
U937
  IC50: 1.53 ± 0.255 µM
RKOP 27
  IC50: 0.635 ± 0.0458 µM
HeLa
  IC50: 0.973 ± 0.185 µM

## N#Cc1c(-c2cccs2)cc(-c2cccc3ccccc23)n(C(=S)Nc2ccccc2)c1=O [5b, 3-Cyano-6-(naphthalen-1-yl)-2-oxo-N-phenyl-4-(thiophen-2-yl)pyridine-1(2H)-carbothioamide]
NCIH 460
  IC50: 0.032 ± 0.0055 µM
SKMEL-28; Homo sapiens, SK-MEL-28, 72 h
  IC50: 0.755 ± 0.018 µM
U937
  IC50: 0.98 ± 0.055 µM
RKOP 27
  IC50: 0.056 ± 0.0032 µM
HeLa
  IC50: 0.277 ± 0.055 µM

## N#Cc1c(-c2ccc(Cl)cc2)cc(-c2cccc3ccccc23)nc1Cl [6a, 2-Chloro-4-(4-chlorophenyl)-6-(naphthalen-1-yl)nicotinonitrile]
NCIH 460
  IC50: 0.689 ± 0.098 µM
SKMEL-28; Homo sapiens, SK-MEL-28, 72 h
  IC50: 1.85 ± 0.321 µM
U937
  IC50: 1.34 ± 0.174 µM
RKOP 27
  IC50: 0.512 ± 0.032 µM
HeLa
  IC50: 0.896 ± 0.115 µM

## N#Cc1c(-c2cccs2)cc(-c2cccc3ccccc23)nc1Cl [6b, 2-Chloro-6-(naphthalen-1-yl)-4-(thiophen-2-yl)nicotinonitrile]
NCIH 460
  IC50: 0.728 ± 0.088 µM
SKMEL-28; Homo sapiens, SK-MEL-28, 72 h
  IC50: 1.37 ± 0.215 µM
U937
  IC50: 2.55 ± 0.374 µM
RKOP 27
  IC50: 0.695 ± 0.056 µM
HeLa
  IC50: 0.795 ± 0.096 µM

## N#Cc1c(-c2ccc(Cl)cc2)cc(-c2cccc3ccccc23)[nH]c1=S [7a, 4-(4-Chlorophenyl)-6-(naphthalen-1-yl)-2-thioxo-1,2-dihydropyridine-3-carbonitrile]
NCIH 460
  IC50: 0.764 ± 0.102 µM
SKMEL-28; Homo sapiens, SK-MEL-28, 72 h
  IC50: 1.24 ± 0.196 µM
U937
  IC50: 1.63 ± 0.298 µM
RKOP 27
  IC50: 0.596 ± 0.096 µM
HeLa
  IC50: 1.02 ± 0.136 µM

## N#Cc1c(-c2cccs2)cc(-c2cccc3ccccc23)[nH]c1=S [7b, 6-(Naphthalen-1-yl)-4-(thiophen-2-yl)-2-thioxo-1,2-dihydropyridine-3-carbonitrile]
NCIH 460
  IC50: 0.638 ± 0.138 µM
SKMEL-28; Homo sapiens, SK-MEL-28, 72 h
  IC50: 1.13 ± 0.137 µM
U937
  IC50: 1.57 ± 0.321 µM
RKOP 27
  IC50: 0.697 ± 0.072 µM
HeLa
  IC50: 1.37 ± 0.213 µM

## CCCCCCCCN(c1nc(-c2cccc3ccccc23)cc(-c2ccc(Cl)cc2)c1C#N)c1nc(-c2cccc3ccccc23)cc(-c2ccc(Cl)cc2)c1C#N [8a, 2,2′-(Octylazanediyl)bis(4-(4-chlorophenyl)-6-(naphthalen-1-yl)nicotinonitrile)]
NCIH 460
  IC50: 0.048 ± 0.0074 µM
SKMEL-28; Homo sapiens, SK-MEL-28, 72 h
  IC50: 0.774 ± 0.021 µM
U937
  IC50: 0.544 ± 0.074 µM
RKOP 27
  IC50: 0.04 ± 0.0021 µM
HeLa
  IC50: 0.229 ± 0.074 µM

## CCCCCCCCN(c1nc(-c2cccc3ccccc23)cc(-c2cccs2)c1C#N)c1nc(-c2cccc3ccccc23)cc(-c2cccs2)c1C#N [8b, 2,2′-(Octylazanediyl)bis(6-(naphthalen-1-yl)-4-(thiophen-2-yl)nicotinonitrile)]
NCIH 460
  IC50: 0.468 ± 0.069 µM
SKMEL-28; Homo sapiens, SK-MEL-28, 72 h
  IC50: 1.26 ± 0.168 µM
U937
  IC50: 1.37 ± 0.284 µM
RKOP 27
  IC50: 0.486 ± 0.049 µM
HeLa
  IC50: 1.04 ± 0.326 µM

## N#Cc1c(-c2ccc(Cl)cc2)cc(-c2cccc3ccccc23)nc1NCCN [10a, 2-((2-Aminoethyl)amino)-4-(4-chlorophenyl)-6-(naphthalen-1-yl)nicotinonitrile]
NCIH 460
  IC50: 0.896 ± 0.078 µM
SKMEL-28; Homo sapiens, SK-MEL-28, 72 h
  IC50: 1.79 ± 0.236 µM
U937
  IC50: 1.81 ± 0.369 µM
RKOP 27
  IC50: 0.596 ± 0.059 µM
HeLa
  IC50: 1.16 ± 0.206 µM

## N#Cc1c(-c2cccs2)cc(-c2cccc3ccccc23)nc1NCCN [10b, 2-((2-Aminoethyl)amino)-6-(naphthalen-1-yl)-4-(thiophen-2-yl)nicotinonitrile]
NCIH 460
  IC50: 0.046 ± 0.0069 µM
SKMEL-28; Homo sapiens, SK-MEL-28, 72 h
  IC50: 0.669 ± 0.026 µM
U937
  IC50: 0.642 ± 0.069 µM
RKOP 27
  IC50: 0.046 ± 0.0026 µM
HeLa
  IC50: 0.211 ± 0.069 µM

## N#Cc1c(-c2ccc(Cl)cc2)cc(-c2cccc3ccccc23)nc1NN [11a, 4-(4-Chlorophenyl)-2-hydrazinyl-6-(naphthalen-1-yl)nicotinonitrile]
NCIH 460
  IC50: 0.044 ± 0.0072 µM
SKMEL-28; Homo sapiens, SK-MEL-28, 72 h
  IC50: 0.572 ± 0.036 µM
U937
  IC50: 0.458 ± 0.072 µM
RKOP 27
  IC50: 0.055 ± 0.0036 µM
HeLa
  IC50: 0.255 ± 0.072 µM

## N#Cc1c(-c2cccs2)cc(-c2cccc3ccccc23)nc1NN [11b, 2-Hydrazinyl-6-(naphthalen-1-yl)-4-(thiophen-2-yl)nicotinonitrile]
NCIH 460
  IC50: 0.478 ± 0.096 µM
SKMEL-28; Homo sapiens, SK-MEL-28, 72 h
  IC50: 1.3 ± 0.106 µM
U937
  IC50: 1.59 ± 0.215 µM
RKOP 27
  IC50: 0.846 ± 0.096 µM
HeLa
  IC50: 1.27 ± 0.227 µM

## Cc1nnc2c(C#N)c(-c3ccc(Cl)cc3)cc(-c3cccc4ccccc34)n12 [12a, 7-(4-Chlorophenyl)-3-methyl-5-(naphthalen-1-yl)-[1,2,4]triazolo[4,3-a]pyridine-8-carbonitrile]
NCIH 460
  IC50: 0.033 ± 0.0051 µM
SKMEL-28; Homo sapiens, SK-MEL-28, 72 h
  IC50: 0.51 ± 0.041 µM
U937
  IC50: 0.581 ± 0.051 µM
RKOP 27
  IC50: 0.048 ± 0.0041 µM
HeLa
  IC50: 0.185 ± 0.051 µM

## Cc1nnc2c(C#N)c(-c3cccs3)cc(-c3cccc4ccccc34)n12 [12b, 3-Methyl-5-(naphthalen-1-yl)-7-(thiophen-2-yl)-[1,2,4]triazolo[4,3-a]pyridine-8-carbonitrile]
NCIH 460
  IC50: 0.648 ± 0.076 µM
SKMEL-28; Homo sapiens, SK-MEL-28, 72 h
  IC50: 1.37 ± 0.389 µM
U937
  IC50: 1.47 ± 0.151 µM
RKOP 27
  IC50: 0.869 ± 0.087 µM
HeLa
  IC50: 1.44 ± 0.108 µM

## Cc1cc(=O)[nH]n1-c1nc(-c2cccc3ccccc23)cc(-c2ccc(Cl)cc2)c1C#N [13a, 4-(4-Chlorophenyl)-2-(5-methyl-3-oxo-2,3-dihydro-1H-pyrazol-1-yl)-6-(naphthalen-1-yl)nicotinonitrile]
NCIH 460
  IC50: 0.765 ± 0.089 µM
SKMEL-28; Homo sapiens, SK-MEL-28, 72 h
  IC50: 1.5 ± 0.218 µM
U937
  IC50: 1.69 ± 0.089 µM
RKOP 27
  IC50: 0.879 ± 0.068 µM
HeLa
  IC50: 1.27 ± 0.103 µM

## Cc1cc(=O)[nH]n1-c1nc(-c2cccc3ccccc23)cc(-c2cccs2)c1C#N [13b, 2-(5-Methyl-3-oxo-2,3-dihydro-1H-pyrazol-1-yl)-6-(naphthalen-1-yl)-4-(thiophen-2-yl)nicotinonitrile]
NCIH 460
  IC50: 0.869 ± 0.076 µM
SKMEL-28; Homo sapiens, SK-MEL-28, 72 h
  IC50: 1.36 ± 0.182 µM
U937
  IC50: 1.76 ± 0.068 µM
RKOP 27
  IC50: 0.698 ± 0.079 µM
HeLa
  IC50: 1.36 ± 0.139 µM

## N#Cc1c(-c2cccs2)cc(-c2cccc3ccccc23)nc1NNC(=O)Cc1ccccc1 [14b, N′-(3-Cyano-6-(naphthalen-1-yl)-4-(thiophen-2-yl)pyridin-2-yl)-2-phenylacetohydrazide]
NCIH 460
  IC50: 0.789 ± 0.069 µM
SKMEL-28; Homo sapiens, SK-MEL-28, 72 h
  IC50: 1.36 ± 0.098 µM
U937
  IC50: 0.976 ± 0.125 µM
RKOP 27
  IC50: 0.869 ± 0.087 µM
HeLa
  IC50: 1.39 ± 0.11 µM

## CCCCCOC(=O)Nc1nc(=O)n([C@@H]2O[C@H](C)[C@@H](O)[C@H]2O)cc1F [capecitabine, reference compound]
RKOP 27
  IC50: 4.33 ± 0.064 µM

## COc1cccc2c1C(=O)c1c(O)c3c(c(O)c1C2=O)C[C@@](O)(C(=O)CO)C[C@@H]3O[C@H]1C[C@H](N)[C@H](O)[C@H](C)O1 [doxorubicin, reference compound]
U937
  IC50: 4.45 ± 0.05 µM

## Nc1ccn([C@@H]2O[C@H](CO)[C@@H](O)C2(F)F)c(=O)n1 [gemcitabine, reference compound]
NCIH 460
  IC50: 2.13 ± 0.05 µM

## aldelseukin [reference compound]
SKMEL-28; MTT, 72 h, mean ± SD, three runs
  IC50: 3.45 ± 0.064 µM
